{"data": "Results pooled from the literature", "target": "Vascular endothelial growth factor receptor 2 (KDR, Homo sapiens, UniProt P35968)", "note": "Each line is one published result; the experiments were not run side by side."}
{"SMILES": "C#Cc1n[nH]c2c(-c3cn([C@@H](C)c4ccccn4)c(=O)[nH]c3=O)cc(F)cc12", "effect on": "enzyme activity", "action": "inhibitor", "concentration": "0.1 µM", "measurement": "inhibition", "result": "6.6%"}
{"SMILES": "Cc1nn(C)cc1-c1nc2c(N3CCN(Cc4ccc(Cl)cc4)CC3)c(Cl)cnc2[nH]1", "effect on": "binding", "method": "competition with immobilised ligand", "concentration": "1 µM", "measurement": "remaining binding", "result": "12%"}
{"SMILES": "O=c1[nH]c2ccccc2n1C1CCN(Cc2ccc(-c3[nH]c4cc5ncnc5cc4nc3-c3ccccc3)cc2)CC1", "effect on": "cell-free assay", "concentration": "0.5 µM", "measurement": "remaining signal", "result": "90.9%"}
{"SMILES": "Cn1cncc1[C@](O)(COc1ccc(C#N)cc1-c1ccc(OC(F)(F)F)cc1)c1ccc(C#N)cc1", "effect on": "cell-free assay", "method": "competition with immobilised ligand", "concentration": "1 µM", "measurement": "remaining binding", "result": "96%"}
{"SMILES": "COc1ccc2c(c1)/C(=C/c1cnc[nH]1)C(=O)N2", "effect on": "cell-free assay", "concentration": "0.5 µM", "measurement": "remaining signal", "result": "78.7%"}
{"SMILES": "COc1ncccc1-c1cnn2ccc(N3CCN(C(=O)OC(C)C)CC3)nc12", "effect on": "binding", "method": "competition with immobilised ligand", "concentration": "1 µM", "measurement": "remaining binding", "result": "100%"}
{"SMILES": "C#Cc1n[nH]c2c(-c3cn([C@@H](C)c4ccccc4)c(=O)[nH]c3=O)cc(F)cc12", "effect on": "enzyme activity", "action": "inhibitor", "concentration": "0.1 µM", "measurement": "inhibition", "result": "5.3%"}
{"SMILES": "COCc1c(-c2cc3cc(C)cc(OC)c3s2)c2c(N)ncnn2c1CN1CCNC(=O)C1", "effect on": "cell-free assay", "method": "competition with immobilised ligand", "concentration": "1 µM", "measurement": "inhibition", "result": "81%"}
{"SMILES": "Cn1cc(-c2cc(F)cc(N3CCn4c(cc5c4CCCC5)C3=O)c2CO)cc(Nc2ccc(N3CCN(C4COC4)CC3)cn2)c1=O", "effect on": "enzyme activity", "action": "inhibitor", "concentration": "0.1 µM", "measurement": "inhibition", "result": "12%"}
{"SMILES": "Nc1ncc(-c2nc(N3CCOCC3)nc(N3CCOCC3)n2)c(C(F)F)n1", "effect on": "cell-free assay", "method": "competition with immobilised ligand", "concentration": "10 µM", "measurement": "remaining binding", "result": "41%"}
